Results: PMC7261596 (Journal of the American Chemical Society, 2019)

Key:
[1] = target: T1, ULK4 (Homo sapiens, UniProt Q96C45); assay: Mant-ADP FRET nucleotide binding / displacement assay; conditions: competition with a fixed concentration of Mant-ADP
[2] = target: T1, ULK4; assay: ADP-Biotin labelling assay detected by Western blot; type: binding; conditions: single concentration 25 μM; ratio of Streptavidin signal to His signal
Procedure, shortened: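 ULK4 incubated with the nucleotide analog ADP-Biotin, which biotin-labels the kinase only when bound. Biotinylated protein detected by Western blot. Test compounds, hits confirmed from a Mant-ADP displacement screen and dose response, tested at 25 μM, with competing nucleotides also at 25 μM. Mutant ULK4 forms also assayed for ADP-Biotin binding.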

T1 sequence (Q96C45 4-280 limits assumed): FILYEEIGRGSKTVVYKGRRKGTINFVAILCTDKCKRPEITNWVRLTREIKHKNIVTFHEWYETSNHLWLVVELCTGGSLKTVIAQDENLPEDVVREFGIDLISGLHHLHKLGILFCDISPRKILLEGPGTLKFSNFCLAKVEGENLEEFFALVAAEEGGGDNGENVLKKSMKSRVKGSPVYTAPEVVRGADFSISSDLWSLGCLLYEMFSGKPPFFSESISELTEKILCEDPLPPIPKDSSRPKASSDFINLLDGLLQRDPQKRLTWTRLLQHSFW

Row | Compound | Ki ([1]; With Mg) [µM] | Ki ([1]; Without Mg) [µM] | inhibition of ADP-Biotin binding to ULK4 (relative potency) [2]
1 | Nc1ncnc2c1ncn2[C@@H]1O[C@H](COP(=O)(O)OP(=O)(O)O)[C@@H](O)[C@H]1O [ADP] | 37 | 6.05 | –
2 | Nc1ncnc2c1ncn2[C@@H]1O[C@H](COP(=O)(O)OP(=O)(O)OP(=O)(O)O)[C@@H](O)[C@H]1O [ATP] | 4.67 | 0.306 | –
3 | CNC(=O)c1nn(C)c2c1C(C)(C)Cc1cnc(Nc3ccc(N4CCN(C)CC4)cc3)nc1-2 [PHA-848125] | – | – | most potent ULK4 binders
4 | COc1cc(Nc2ncc(F)c(Nc3ccc4c(n3)N(COP(=O)(O)O)C(=O)C(C)(C)O4)n2)cc(OC)c1OC [R788] | – | – | most potent ULK4 binders
